Reference: paper PMC7745057 (Translational Oncology, 2020)

Key:
PC-9 (Del19) = conditions: read-out: potency against Del19 (measure not given); ref [20]; cited from earlier work
H1975 (T790M) = conditions: read-out: potency against T790M (measure not given); ref [20]; cited from earlier work
LOVO (wild-type EGFR) = conditions: read-out: potency in wild-type EGFR cell line (measure not given); ref [20]; cited from earlier work
H1975 (L858R T790M) = assay: Cell proliferation assay; assay type: cell-based; conditions: Homo sapiens, NCI-H1975, 72 h
[1] = tested on: EGFR wild-type cell lines (H460, Calu-6 and LOVO) and EGFR-deficient Ba/F3 cells; assay: Cell proliferation assay, summary over the panel; assay type: cell-based; conditions: read-out: mean IC50 values
H1975 cells = assay: Cell cycle analysis; assay type: cell-based, human; conditions: 1 nmol/L, 24 h
Summary of the method: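 H1975 cells plated at 2 × 10⁵ per well and allowed to adhere, then exposed to 1 nmol/L test compound for 24 h. Cells fixed in 75% ethanol at −20 °C overnight, washed in PBS, and stained with DNA staining solution for 30 min at room temperature in the dark. DNA content analysed immediately by flow cytometry; n = 3.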

[2] = tested on: H1975 (L858R T790M) xenografts; assay: H1975 subcutaneous xenograft study; assay type: in vivo, BALB/c nude mouse; conditions: BEBT-109 30 and 60 mg/kg
[3] = tested on: HCC827 (Del19) xenografts; assay: HCC827 subcutaneous xenograft study; assay type: in vivo, BALB/c nude mouse; conditions: BEBT-109 60 mg/kg, osimertinib 25 mg/kg (MTD doses)
Summary of the method: (§1)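 Female BALB/c nude mice, 7–8 weeks old, inoculated subcutaneously in the right armpit with 2–5 × 10⁶ cells/ml in 0.1 ml PBS (PC-9 in 50% matrigel). Randomised at n = 8 per group; oral test compound started at 200–300 mm³. Tumors measured by caliper, with V = length × width²/2; survival followed after treatment.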

PC-9 (Del19) xenografts = assay: PC-9 subcutaneous xenograft study; assay type: in vivo, BALB/c nude mouse; conditions: BEBT-109 60 mg/kg, osimertinib 25 mg/kg (MTD doses)
Summary of the method: as §1

[4] = tested on: EGFR A767_V769dupASV-driven Ba/F3 tumor model; assay: Ba/F3 EGFR A767_V769dupASV xenograft study; assay type: in vivo, BALB/c nude mouse; conditions: BEBT-109 40 mg/kg bid, osimertinib 20 mg/kg qd (MTD doses), 14 days, n = 8
[5] = Tolerability in xenograft studies; assay type: in vivo, BALB/c nude mouse; conditions: HCC827, PC-9 and exon 20 insertion xenograft models

C=CC(=O)Nc1cc(Nc2nccc(-c3c[nH]c4ccccc34)n2)c(OC)cc1N(C)CCN(C)C [AZ5104]
IC50 (PC-9 (Del19)): 2 nM
IC50 (H1975 (T790M)): 2 nM
IC50 (LOVO (wild-type EGFR)): 33 nM

C=CC(=O)Nc1cc(Nc2nccc(-c3cn(C)c4ccccc34)n2)c(OC)cc1N(C)CCN(C)C [Osimertinib]
IC50 (H1975 (L858R T790M)): 3.9 nM
IC50 [1]: > 1000 nM
effect on cell-cycle progression (H1975 cells): did not change the cell cycle profile
host mice survival post treatment ([2]; osimertinib 25 mg/kg): > 30 days
tumor regression ([2]; osimertinib 25 mg/kg (MTD), daily, four weeks): complete H1975 tumor regression
tumor regression [3]: complete tumor regression
tumor regression (PC-9 (Del19) xenografts): complete tumor regression
tumor growth [4]: sustained tumor regression was not observed
body weight [5]: Neither drug caused significant body weight loss
